Experimental data collected from several papers.
Each line is one published result; the experiments were not run side by side.

With `Cc1ccc(C(=O)N(CCCN)[C@@H](c2oc3cc(Cl)ccc3c(=O)c2Cc2ccccc2)C(C)C)cc1` the clearance was 23.6 mL/min (human, plasma; intravenous, 6 mg/m², single dose, patients, infusion).
The hepatocyte CLint of `Cn1cnc(-c2nc3ccccn3c2Nc2ccc(F)cc2)c1` is reported as 14 µL/min/10⁶ cells (metabolic stability; rat, hepatocytes).
With `c1ccc(-c2nc(N3CCC(c4ccccn4)C3)c3ccccc3n2)cc1` (stereo not drawn) the microsomal CLint was 182 µL/min/mg (metabolic stability; human, liver microsomes).
The hepatocyte CLint of `Fc1ccc(Nc2c(-c3ncccc3F)nc3ccccn23)cc1` is reported as 100 µL/min/10⁶ cells (metabolic stability; rat, hepatocytes).
For `c1ccc(-c2nc(N3CCN(c4ccccn4)CC3)c3ccccc3n2)nc1`, the microsomal CLint was 79 µL/min/mg (metabolic stability; human, liver microsomes).
The CL/F of `c1cnc2ccc(Nc3nc(NC4CC4)c4nc[nH]c4n3)cc2c1` is reported as 76.6 L/h (human, plasma; oral, 800 mg/m², patients).
For `COc1ccc(Nc2nc(-c3ccccn3)nc3ccccc23)cc1`, the microsomal CLint was 73 µL/min/mg (metabolic stability; human, liver microsomes).
The chromatographic logD of `CCOC(=O)C1=C(C)N/C(=C/c2ccn(-c3ccc(C(F)(F)F)cc3)c2)C1=O` is reported as 3.4 (HPLC; pH 7.4).
`CS(=O)(=O)CCC#N` has a CL/F of 0.233 mL/min/kg (human, plasma; oral, 1000 mg, single dose, fasted).
`NC(=O)C1CCN(c2nc(-c3ccccn3)nc3ccccc23)C1` (stereo not drawn) gave a microsomal CLint of 37 µL/min/mg (metabolic stability; human, liver microsomes).
For `CC1=C(C(=O)OCc2ccccc2)C(=O)/C(=C\c2cc(C)n(-c3ccccc3C(F)(F)F)c2C)N1`, the chromatographic logD was 4 (HPLC; pH 7.4).
`Clc1cccc(-c2c(-c3ccccn3)nc3n2CCC3)c1` gave a hepatocyte CLint of 51 µL/min/10⁶ cells (metabolic stability; rat, hepatocytes).
For `COc1cc(C(=O)NC2CCN(C)CC2)c(F)cc1Nc1ncc(C(F)(F)F)c(Oc2cccc3c2C(=O)N(C)C3)n1`, the CL/F was 20.8 L/h (human, plasma; oral, 10 mg, multiple doses, once daily, patients).
The CL/F of `CCOc1ccc(Cc2cc([C@@H]3O[C@H](CO)[C@@H](O)[C@H](O)[C@H]3O)ccc2Cl)cc1` is reported as 21.1 L/h (human, plasma; oral, multiple doses, steady state).
With `c1ccc(-c2nc(N3CCCCCC3)c3ccccc3n2)nc1` the microsomal CLint was 190 µL/min/mg (metabolic stability; human, liver microsomes).
For `CCCN(c1ccc(F)cc1)c1c(-c2ccccn2)nc2ccccn12`, the hepatocyte CLint was 110 µL/min/10⁶ cells (metabolic stability; rat, hepatocytes).
For `C[C@@H](C(=O)NC1Cc2ccccc2C1)c1ccccc1`, the microsomal CLint was over 200 µL/min/mg (metabolic stability; rat, liver microsomes; 1 µM).
For `COc1ccccc1-c1nc(N2CCC(c3ccccn3)C2)c2ccccc2n1` (stereo not drawn), the microsomal CLint was 69 µL/min/mg (metabolic stability; human, liver microsomes).
The hepatocyte CLint of `COc1cc(OC)cc(-c2c(-c3ccccn3)nc3n2CCC3)c1` is reported as over 300 µL/min/10⁶ cells (metabolic stability; rat, hepatocytes).
`N#CC1CCCN(c2nc(-c3ccccn3)nc3ccccc23)C1` (stereo not drawn) gave a microsomal CLint of 48 µL/min/mg (metabolic stability; human, liver microsomes).
The renal clearance of `OC[C@H]1O[C@@H](c2ccc(Cl)c(Cc3ccc(O[C@H]4CCOC4)cc3)c2)[C@H](O)[C@@H](O)[C@@H]1O` is reported as 21.1 mL/min (human, urine; oral, 25 mg, single dose).
`COc1ccc2nc(-c3cc(N(C)C)ccn3)c(N(C)c3ccc(F)cc3)n2c1` gave a hepatocyte CLint of over 300 µL/min/10⁶ cells (metabolic stability; rat, hepatocytes).
The microsomal CLint of `c1ccc(C2CCN(c3nc(-c4ccn[nH]4)nc4ccccc34)C2)nc1` (stereo not drawn) is reported as 46 µL/min/mg (metabolic stability; human, liver microsomes).
`COc1ccn2c(Nc3ccccc3F)c(-c3ccncn3)nc2c1` has a hepatocyte CLint of 170 µL/min/10⁶ cells (metabolic stability; rat, hepatocytes).
`CCNCCCNC/C=C\CNCCCNCC` gave a clearance of 3140 mL/min (human, plasma; intravenous, 200 mg, patients, infusion).
The hepatocyte CLint of `Fc1ccc(Nc2c(-c3cc(Cl)ccn3)nc3ccccn23)cc1` is reported as over 300 µL/min/10⁶ cells (metabolic stability; rat, hepatocytes).
The logD of `Cc1c(C(=O)NN2CCCCC2)nc(-c2ccc(Cl)cc2Cl)n1-c1ccc(OCc2ccccc2)cc1` is reported as over 5.3 (shake flask; aqueous buffer; pH 7.4).
